# Screens: PubChem, Broad Institute
# E-selectin induc – E-selectin induction on HUVECs; P16581; AID 686992; activation, % at 7.58 µM; hit rate 0.37% among 260,000; HUVEC E-selectin immunofluorescence imaging; normalized: neutral wells 0, TNF-alpha wells 100;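 active = mean E-selectin-positive cell signal at least 10% of the positive control, reached in at least 60% of replicates, without over 20% cell loss; inconclusive = no rule given, readout overlaps actives, possibly toxicity-flagged; inactive = the rest, including those meeting only one limit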
# Target sequence (P16581 whole entry, looked up): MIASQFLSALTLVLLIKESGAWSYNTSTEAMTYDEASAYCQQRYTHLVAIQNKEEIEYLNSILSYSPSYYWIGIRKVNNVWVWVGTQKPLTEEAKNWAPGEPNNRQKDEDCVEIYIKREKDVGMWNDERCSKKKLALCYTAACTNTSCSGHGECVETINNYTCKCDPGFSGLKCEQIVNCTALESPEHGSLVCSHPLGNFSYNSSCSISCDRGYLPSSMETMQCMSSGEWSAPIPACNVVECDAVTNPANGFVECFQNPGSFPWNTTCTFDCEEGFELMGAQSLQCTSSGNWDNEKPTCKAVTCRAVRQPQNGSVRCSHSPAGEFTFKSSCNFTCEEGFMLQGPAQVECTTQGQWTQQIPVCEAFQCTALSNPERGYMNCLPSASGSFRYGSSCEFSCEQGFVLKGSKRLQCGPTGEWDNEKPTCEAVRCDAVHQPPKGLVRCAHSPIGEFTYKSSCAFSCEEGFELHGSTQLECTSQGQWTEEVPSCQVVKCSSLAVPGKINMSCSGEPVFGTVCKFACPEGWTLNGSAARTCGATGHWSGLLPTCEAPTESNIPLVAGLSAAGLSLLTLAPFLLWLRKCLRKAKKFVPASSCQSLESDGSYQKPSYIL
#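 material = human umbilical vein endothelial cells (HUVEC), E-selectin induction | quantity = 3,000 cells/well | medium = EGM-2 growth medium on 0.1% gelatin-coated wells | technique = immunofluorescence imaging | read-out basis = % PE-positive cells | control set = TNF-alpha positive control, DMSO neutral control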
# DENV2 CPE rescue – protects cells from dengue virus 2 cytopathic effect; CPE inhibition, % at 9.99 µM; AID 651640; hit rate 1.7% among 350,000; DENV2-infected cells, cytopathic effect rescue, plate reader; in the data active = CPE inhibition above about 20%, passing the limit was not always enough; inconclusive = no clear call, values can overlap the other calls; tested in BHK-21 cells;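 also: 0% = median of neutral control wells and 100% = median of positive control wells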
# SIRT5 inh – sirtuin-5 (human) deacylase inhibition; Q9NXA8; Purified SirT5, succinyl-peptide AMC, trypsin-coupled fluorescence; inhibition, % at 15 µM; hit rate 1.1% among 330,000; AID 652115; in the data active = inhibition above about 15%; inconclusive = no clear call, values can overlap the other calls
# Active calls of the source: *; ? = inconclusive; . = no result given; ! = not confirmed by another sample. A selection: hits, their analogues and other compounds. The true share with any hit is near 2.9%.
SMILES,E-selectin induc,DENV2 CPE rescue,SIRT5 inh
Cc1cc(C)n(CC(=O)N2CCCC(C(=O)c3cccc(OC(C)C)c3)C2)n1 (stereo not drawn),.,1.1,1.6
N#Cc1cccc(NC(=O)c2ccc(S(=O)(=O)N3CCOCC3)cc2)c1,0.3,1.5,4.5
O=C(NCc1cccnc1)C(=O)NCC(c1ccco1)N1CCOCC1 (stereo not drawn),.,-2.9,-1.1
CCOC(=O)Cc1c(Cl)c2ccccc2[nH]c1=O,.,5.5,-0.4
Cc1ccc(C(c2c(NC(=O)c3ccco3)sc(C)c2C)N2CCOCC2)cc1 (stereo not drawn),-0.2,-11.7,.
C[C@H]1CN([C@@H](C)CO)C(=O)c2cc(NC(=O)Nc3ccc4c(c3)OCO4)ccc2O[C@H]1CN(C)S(=O)(=O)c1ccc(Cl)cc1,-0.2,-5.4,10.8
CC(C)C(=O)Nc1nnc(S(=O)(=O)N2CCCc3ccccc32)s1,0.0,-1.9,-4.9
C/C=C/C=C/C(=O)N1CC2(CC(c3cccc(NC(=O)/C=C/C)c3)=NO2)C[C@@H]1C(N)=O (stereo partly drawn),0.1,29.4*,.
OC[C@H]1[C@@H](c2ccccc2)C2(CN(Cc3nccs3)C2)N1Cc1cc(F)ccc1F,0.5,-6.4,0.1
C[C@@H]1CN([C@@H](C)CO)C(=O)c2cc(NS(=O)(=O)c3cccs3)ccc2O[C@@H](C)CCCCO[C@H]1CN(C)Cc1ccc2c(c1)OCO2,-0.1,36.6*,.
CCCCNC(=O)c1cc2c(C)cc(C)cc2[nH]1,21.3,57.1*,-0.3
CCCNC(=O)NC[C@H]1[C@H](c2ccc(C3=CCCCC3)cc2)[C@@H](CO)N1C(C)=O,-0.2,21.6*,0.4
Cc1noc(C)c1NC(=O)N(C)C[C@H]1Oc2ccc(NC(=O)c3ccncc3)cc2C(=O)N([C@H](C)CO)C[C@@H]1C,364.9*,-14.9,8.8
CNC(=O)C[C@H]1CC[C@H]2[C@H](COc3ccc(NC(=O)Nc4cc(C)cc(C)c4)cc3C(=O)N2C)O1,0.0,46.2*,-2.3
C[C@H](CO)N1C[C@H](C)[C@@H](CN(C)C(=O)Nc2ccc(C(F)(F)F)cc2)Oc2ccc(NC(=O)Cn3cnnn3)cc2CC1=O,-7.4,-3.9,-1.7
CO[C@H]1CN(C)C(=O)c2cc(NC(=O)Nc3ccccc3)ccc2OC[C@H](C)N(C(C)=O)C[C@H]1C,-0.1,65.5*,0.7
CC(=O)NC[C@@H]1[C@@H](c2ccc(-c3ccccc3)cc2)[C@H](CO)N1C(=O)C1CCC1,0.6,5.7,14.2
C[C@@H]1CN([C@@H](C)CO)C(=O)c2cc(NS(=O)(=O)c3cccs3)ccc2O[C@@H]1CN(C)Cc1ccc(Cl)c(Cl)c1,0.2,10.1,17.6*
CCOC(=O)c1c(C)[nH]c(C(=O)OCC(=O)N(CC)c2c(N)n(Cc3ccccc3)c(=O)[nH]c2=O)c1C,.,-5.0,-1.6
Cc1ccc(S(=O)(=O)Nc2ccc3c(c2)C(=O)N([C@H](C)CO)C[C@H](C)[C@H](CN(C)S(=O)(=O)c2ccc(Cl)cc2)OCCCC[C@@H](C)O3)cc1,-0.1,65.8*,.
NC(=O)c1ccsc1NC(=O)COC(=O)c1cc(Cl)ccc1O,-0.4,3.8,-3.1
CCOC(=O)C1(CCOC)CCN(C(=O)Cc2ccc3ccccc3c2)CC1,0.0,-0.7,-3.9
COc1cccc(C(=O)Oc2ccc(/C=N/Nc3ccc(C(=O)O)cc3)cc2OC)c1,.,-3.7,8.4
COc1cccc(-c2ccc(C3[C@@H]4CN(C(=O)Nc5ccccc5F)C[C@H]3N4)cc2)c1 (stereo partly drawn),0.0,32.1*!,.
Cc1nnc(SCC(=O)NCC(=O)Nc2ccc(F)c(F)c2F)n1N,0.0,2.1,.
SMILES,E-selectin induc,DENV2 CPE rescue,SIRT5 inh
O=C(Nc1cc(F)ccc1F)N1CCCCN2[C@H](CO)[C@H](c3ccc(-c4ccccc4)cc3)[C@H]2C1,-0.9,62.0*,28.8*
CN(C(=O)COC(=O)c1n[nH]c(=O)c2ccccc12)c1ccccc1,38.3*,2.1,-4.3
COC(=O)C1CC(O)CN1S(=O)(=O)c1cccs1 (stereo not drawn),.,3.2,-1.6
O=C(CSc1ccc(Br)cc1)NCC(c1cccs1)N1CCOCC1 (stereo not drawn),-0.8,1.2,-3.3
CC(C)(C)c1nc2ccc(Cl)cn2c1CC1CCCCC1,0.0,0.5,-4.0
COc1ccc(S(=O)(=O)N(C)C[C@H]2OCCCC[C@@H](C)Oc3ccc(NS(=O)(=O)c4ccc(Cl)cc4)cc3C(=O)N([C@@H](C)CO)C[C@H]2C)cc1,0.2,-4.7,16.2*
C[C@@H]1CN([C@H](C)CO)C(=O)c2cccc(NC(=O)c3nc4ccccc4s3)c2O[C@H]1CN(C)S(=O)(=O)c1ccccc1,0.1,-7.3,3.2
Fc1ccc(-c2nnc3n2CCCCC3)cc1,.,-5.1,16.5*
COc1cc(/C=C2\C(=N)N3N=C(S(C)(=O)=O)SC3=NC2=O)ccc1OCCOc1ccc(C)cc1,0.1,-2.2,8.1
CNCCCOc1cccc(Oc2ccccc2)c1,.,-6.5,1.8
C[C@@H]1CN([C@@H](C)CO)C(=O)c2cc(NC(=O)Cc3cn(C)c4ccccc34)ccc2O[C@H]1CN(C)C(=O)NC1CCCCC1,.,23.5*,-1.0
C[C@@H]1CN([C@@H](C)CO)C(=O)c2cc(NC(=O)Nc3ccc4c(c3)OCO4)ccc2O[C@@H](C)CCCCO[C@@H]1CN(C)Cc1ccncc1,-0.2,-3.0,1.4
CCCN(C)C[C@@H]1OCCCC[C@@H](C)Oc2ccc(N(C)C)cc2C(=O)N([C@@H](C)CO)C[C@@H]1C,0.1,-3.4,0.7
Cc1ccccc1-c1ccc(C2[C@@H]3CN(C(=O)C4CC4)C[C@H]2N3)cc1 (stereo partly drawn),0.5,27.2*!,0.6
CCN1C[C@@H]2[C@@H]3C(=O)N(Cc4ccccc4)C(=O)[C@@H]3[C@](CC)(C1=O)N2C(=O)c1ccc(Br)cc1,-0.1,-3.7,-12.1
COc1cccc(NC(=O)N(C)C[C@H]2Oc3cc(C#Cc4ccccc4)ccc3S(=O)(=O)N([C@@H](C)CO)C[C@@H]2C)c1,-5.0,12.2,.
COc1ccc2[nH]c(C)c(CCN3C(=O)C4C5C=CC(C5)C4C3=O)c2c1 (stereo not drawn),0.0,-0.4,.
CC(=O)Nc1ccc(NC(=O)CSc2nnc3ccc(-c4ccccn4)nn23)cc1,-0.1,-7.8,-1.4
COc1ccc(COC(=O)Nc2cn(C)nc2C(F)(F)F)cc1,-2.0,-4.9,-0.3
C[C@@H]1CN([C@H](C)CO)C(=O)Cc2cc(NC(=O)Cn3cnnn3)ccc2O[C@H]1CN(C)C(=O)Nc1ccc(C(F)(F)F)cc1,32.3*,30.4*,-3.6
CN(C)c1ccc(CNS(=O)(=O)c2ccc3c(c2)C(C)(C)C(=O)N3C)cc1,0.4,48.5*,1.4
CCCc1nc2ccccc2n1C(CC)C(=O)NC(C)(C)C (stereo not drawn),0.3,-9.7,-0.4
CS(=O)(=O)c1ccc(C(=O)OCC(=O)N2CCN(CCC3CCCCC3)CC2)cc1[N+](=O)[O-],1.1,?,-2.1
Cc1nc(C)c(C(=O)Nc2ncc([N+](=O)[O-])s2)o1,3.0,-4.9,10.0
C[C@@H]1CN([C@@H](C)CO)S(=O)(=O)c2ccc(C3=CCCCC3)cc2O[C@@H]1CN(C)C(=O)Cc1cccnc1,0.1,0.6,0.8
C[C@@H](NC(=O)C[C@@H]1CC[C@H](NS(=O)(=O)c2cccc(F)c2)[C@H](CO)O1)c1ccccc1,-0.4,5.0,-1.0
